The values that follow come from PubChem BioAssay.

SMILES strings stand for the structures. Active and inactive are the calls of the source.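 How the source made its calls, unless noted: active means compounds giving at least 50% inhibition in the cell-based MKP-3 phosphatase rescue imaging test; inactive means the rest.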

Assay [1] is described as follows: inhibitors of TNFa-induced NFkB p65 translocation, primary screen, imaging, HUVEC, MLSMR starter and 10KST1 sets (AID 438;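 active means inhibition above 20% together with a positive visual image hit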;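 further: compound added about 3h40 before a 20 min TNFalpha stimulation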;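 on inhibition: signal is the nuclear over cytoplasmic p65 intensity ratio per well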). The settings on record: HUVEC TNFa-induced p65 nuclear translocation; cell count: measured here: nuclei count (cytotoxicity indicator), at 2.08 µM; inhibition: at 2 µM, stronger effect = higher value, 0% TNFa-plus-vehicle, 100% no-TNFa wells.
Assay [2] can be described thus: inhibitors of E-selectin induction by TNFa, primary screen, imaging, HUVEC, immunofluorescence, MLSMR starter and 10KST1 sets (AID 487;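 active means visually confirmed hit in the image check and inhibition above 20%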;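 on inhibition: signal is fraction of cell area covered by stained E-selectin grains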;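 on nuclei count: 100% = median nuclei count of all wells on the same plate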). Particulars: HUVEC TNFalpha-induced E-selectin immunofluorescence imaging, at 2 µM; inhibition: stronger effect = higher value; nuclei count: measured here: cell number, toxicity.
Assay [3] can be described thus: DUSP6 inhibitors restoring Erk phosphorylation by chemical complementation, primary imaging in DUSP6-transfected HeLa (AID 609).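 On inhibition: phospho-Erk level distribution per well compared with pooled transfected vehicle control wells.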 Particulars: HeLa MKP-3 transfected, phospho-Erk imaging KS statistic, at 10 µM, cells stimulated with TPA for 15 min.
For assay [4], the target named is Dual specificity protein phosphatase 6 (Homo sapiens) (UniProt Q16828). The assay is described as above. Particulars: HeLa MKP-3 transfected, phospho-Erk imaging KS statistic; at 10 µM; stronger effect = higher value; cells stimulated with TPA for 15 min.
Chain of Dual specificity protein phosphatase 6 (Homo sapiens) (Q16828 whole entry, looked up): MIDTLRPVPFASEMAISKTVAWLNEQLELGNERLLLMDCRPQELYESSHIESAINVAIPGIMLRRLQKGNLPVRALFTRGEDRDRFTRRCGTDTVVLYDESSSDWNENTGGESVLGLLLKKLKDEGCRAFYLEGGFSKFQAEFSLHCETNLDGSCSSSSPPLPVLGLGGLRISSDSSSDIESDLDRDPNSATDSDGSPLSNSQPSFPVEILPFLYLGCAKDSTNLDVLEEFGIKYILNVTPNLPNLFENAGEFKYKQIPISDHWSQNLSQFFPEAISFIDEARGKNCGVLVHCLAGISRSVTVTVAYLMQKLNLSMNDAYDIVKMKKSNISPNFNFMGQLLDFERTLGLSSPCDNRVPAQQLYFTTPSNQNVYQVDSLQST
Assay [5] concerns the target Voltage-gated potassium channel subunit beta-2 (Rattus norvegicus) (UniProt P62483). Put plainly: KvBeta enzyme negative modulators, primary screen, biochemical, NADPH fluorescence (AID 622;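 active means fluorescence slope higher than the sample average by over 3 SD, cut at about -0.22 in these data, passing the limit was not always enough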;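 further: slope of raw intensity against log time taken from 70 to 1610 s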). The settings on record: recombinant KvBeta, 4-cyanobenzaldehyde reduction, at 10 µM, stronger effect = higher value.
For assay [6] the target is unchanged. Nature of the assay: KvBeta positive modulators, primary screen, biochemical, NADPH fluorescence (AID 623;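 active means NADPH fluorescence slope more negative than the mean of all samples by about 3 SD, 99.7% confidence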;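 further: fluorescence intensity change per second fitted from 20 to 320 s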). Particulars: Recombinant KvBeta, NADPH fluorescence decrease slope, 10 min; at 10 µM; stronger effect = lower value.
For assay [7], the target named is Alpha-2C adrenergic receptor (Homo sapiens) (UniProt P18825). Put plainly: modulators of alpha2C/GIRK thallium flux, primary screen, cell-based, HEK293 alpha2C/GIRK1/2 (AID 624;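 active means fluorescence slope after compound addition differing from the mean of all screened samples at 99.7% confidence, in either direction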;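 further: slope of fluorescence ratio to pre-addition baseline per second over 15 to 24 s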). Particulars: thallium flux BTC fluorescence, at 10 µM, actives lie on both sides.
Chain of Alpha-2C adrenergic receptor (Homo sapiens) (P18825 whole entry, looked up): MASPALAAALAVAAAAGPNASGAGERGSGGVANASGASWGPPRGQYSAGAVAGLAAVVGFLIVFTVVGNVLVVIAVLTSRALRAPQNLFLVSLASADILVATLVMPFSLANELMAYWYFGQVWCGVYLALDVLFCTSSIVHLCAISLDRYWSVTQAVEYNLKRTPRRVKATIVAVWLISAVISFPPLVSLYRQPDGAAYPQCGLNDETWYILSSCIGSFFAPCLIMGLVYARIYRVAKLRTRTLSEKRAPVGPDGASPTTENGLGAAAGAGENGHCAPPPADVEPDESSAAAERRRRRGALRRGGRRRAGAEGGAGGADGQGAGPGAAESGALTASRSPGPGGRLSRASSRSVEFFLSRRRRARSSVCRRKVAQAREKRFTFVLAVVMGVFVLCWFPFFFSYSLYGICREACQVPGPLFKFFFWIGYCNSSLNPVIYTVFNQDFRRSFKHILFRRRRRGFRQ
Assay [8] is described as follows: inhibitors of larval lipid processing in zebrafish, primary screen, whole organism, PED6 fluorescence, gall bladder and intestine (AID 686;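 active means a full or partial loss of lipid-probe fluorescence in the fish gall bladder, intestine or both, judged by eye; inactive means no fluorescence loss, or compound toxic to the fish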;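 further: larvae 5 to 7 days old with five fish per well; signal comes from phospholipase A2 cleavage of quenched PED6 carried via bile; overnight exposure to compound and PED6 before scoring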). The settings on record: Zebrafish larvae PED6 lipid processing, fluorescence scoring; screened at 20 µM (by protocol). The method in brief:
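System: live zebrafish larvae aged 5-7 days, whole organism; measure: graded gall bladder and intestinal fluorescence inhibition per well; incubation: overnight exposure; reagent: ingested quenched lipid PED6 at 100 nM; signal: By-eye fluorescence microscopy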

Assay [9] is described as follows: inhibitors of Chlamydomonas gravitaxis, primary screen, whole organism, Chlamydomonas reinhardtii, WT vs cilia-less mutant, absorbance, 96-well (AID 463189;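 active means inhibition at or above 50% relative to wild type and mutant plate controls; inactive means inhibition below 50%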;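 further: 0% = wild type cc124 cells in DMSO and 100% = ciliumless bld1 mutant cells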). The settings on record: OD600 absorbance, 2 days, at 10 µM, stronger effect = higher value.
Where [10] appears, read: measured here: cell density z-score.
Where [11] appears, read: measured here: nuclear c-Myc green intensity z-score.
The mark [12] stands for this setting: measured here: nuclear pErk red intensity z-score, stronger effect = higher value.

Chain of Voltage-gated potassium channel subunit beta-2 (Rattus norvegicus) (P62483 whole entry, looked up): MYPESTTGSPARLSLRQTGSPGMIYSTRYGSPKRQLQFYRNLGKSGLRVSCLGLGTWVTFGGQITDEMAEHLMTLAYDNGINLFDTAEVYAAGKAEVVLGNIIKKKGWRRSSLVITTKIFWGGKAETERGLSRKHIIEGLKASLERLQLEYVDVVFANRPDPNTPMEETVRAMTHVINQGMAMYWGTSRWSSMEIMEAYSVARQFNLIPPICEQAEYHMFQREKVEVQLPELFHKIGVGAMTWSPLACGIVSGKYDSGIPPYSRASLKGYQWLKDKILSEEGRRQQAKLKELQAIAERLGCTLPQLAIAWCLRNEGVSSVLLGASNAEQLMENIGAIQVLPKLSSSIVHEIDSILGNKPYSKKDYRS

Turning to `COc1ccc(NC(=O)Nc2cccc(C(=O)N3CCOCC3)c2)cc1OC`, the cell count in assay [1] amounted to 543. Further, the inhibition was 0% (inactive) in assay [1], -176% (inactive) in [2], 12.3% (inactive) in [4] and 12.3% (inactive) in assay [9]. In [2], the nuclei count was 131%. The z-score is 0.702 in assay [3] (setting [10]), -0.546 in assay [3] (setting [11]) and -0.00586 in [3] (setting [12]). For the same molecule, the fluorescence slope in assay [5] is -0.527 (inactive). Further, the NADPH fluorescence slope in [6] is -7.4e-05 (inactive). Further, the slope in assay [7] is 0.00529 (inactive). Besides, the molecule was called inactive in assay [8].
For the molecule `CCOC(=O)c1c(C)n(C)c2ccc(OC)c(NC(=O)CN3CCCCC3)c12`, the cell count in assay [1] is 343. The inhibition in assay [1] was -2.7% (inactive); in assay [2], -15% (inactive); in assay [4] it was -6.59% (inactive); in [9], -10.1% (inactive). In addition, the nuclei count in assay [2] came out at 132%. Further, the z-score in [3] (setting [10]) was -1.53; in assay [3] (setting [11]), -1.22; in assay [3] (setting [12]), 2.07. In addition, the fluorescence slope in [5] is -0.46 (inactive). In assay [6], the NADPH fluorescence slope was -0.000136 (inactive). Also, in assay [7], the slope was 0.00641 (inactive). Also, in assay [8], the molecule was classed as inactive.
As to `CCOC(=O)CSc1nc2ccccc2c(=O)n1C`, in [1], the cell count was determined as 636. In addition, the inhibition in assay [1] was -9.5% (inactive); in assay [2], -24.4% (inactive); in [4] it was -5.89% (inactive); in assay [9], -11.1% (inactive). For the same molecule, the nuclei count in [2] amounted to 170%. Besides, the results for the z-score in assay [3] (setting [10]), in assay [3] (setting [11]) and in [3] (setting [12]) were -0.479, 1.67 and 1.83, respectively. Besides, the fluorescence slope in assay [5] is -0.523 (inactive). The NADPH fluorescence slope in [6] is -3.8e-05 (inactive). Also, the slope in assay [7] was 0.00573 (inactive). In assay [8], the outcome was inactive.
For `Cc1ccc(S(=O)(=O)NC(=O)NCc2ccc3c(c2)OCO3)cc1`, in assay [1], the cell count came out at 396. Moreover, the inhibition is -2.3% (inactive) in assay [1], -36.4% (inactive) in assay [2], 5.57% (inactive) in assay [4] and -10% (inactive) in assay [9]. The molecule further registered a nuclei count in assay [2] of 91.6%. Further, the z-score in [3] (setting [10]) was -0.395; in [3] (setting [11]), 0.582; in [3] (setting [12]) it was -0.563. The fluorescence slope in assay [5] is -0.485 (inactive). In assay [6], the NADPH fluorescence slope is -0.000226 (inactive). In addition, the slope in [7] was 0.00482 (inactive). For the same molecule, the result in [8] was inactive.
Take `Nc1nnc(CSCc2ccc(F)cc2)s1`: the cell count in assay [1] amounted to 537. The inhibition in assay [1] was 7% (inactive); in assay [2] it was 23.2% (inactive); in [4], -13.3% (inactive); in assay [9], 3.98% (inactive). Moreover, in assay [2], the nuclei count was 111%. Also, the results for the z-score in [3] (setting [10]), in assay [3] (setting [11]) and in assay [3] (setting [12]) were -1.12, 1.17 and -0.516, respectively. Also, the fluorescence slope in [5] was -0.473 (inactive). For the same molecule, the NADPH fluorescence slope in [6] was -2.4e-05 (inactive). For the same molecule, in [7], the slope is 0.00497 (inactive). In assay [8], the molecule was called inactive.
In the case of `Cc1cc(=O)oc(C)c1C(=O)N[C@@H]1CCCCNC1=O`, the cell count in [1] worked out at 433. The inhibition in assay [1] is -2.4% (inactive); in assay [2], -137% (inactive); in assay [4], -8.27% (inactive); in assay [9], -3.12% (inactive). In assay [2], this molecule returned a nuclei count of 150%. Further, the z-score in assay [3] (setting [10]) is 0.96; in assay [3] (setting [11]) it was -0.243; in assay [3] (setting [12]), -0.864. Further, the fluorescence slope in [5] was -0.423 (inactive). Further, the NADPH fluorescence slope in assay [6] is -6.9e-05 (inactive). Also, the slope in assay [7] was 0.00507 (inactive). In addition, the molecule was called inactive in assay [8].
As for `CCOc1cccc(-c2nnc3sc(-c4ccc(C)cc4)nn23)c1`, the cell count in assay [1] worked out at 588. Besides, the inhibition in assay [1] was -12% (inactive); in [2] it was -113% (inactive); in assay [4] it was -9.66% (inactive); in assay [9] it was -1.49% (inactive). The nuclei count in assay [2] amounted to 166%. Besides, the figures for the z-score in assay [3] (setting [10]), in [3] (setting [11]) and in assay [3] (setting [12]) were 0.29, -1.67 and 0.863, respectively. Besides, the fluorescence slope in assay [5] is -0.458 (inactive). Moreover, the NADPH fluorescence slope in assay [6] is -0.000137 (inactive). Further, the slope in assay [7] was 0.00552 (inactive). In addition, in assay [8], the outcome was inactive.

As usually defined, the inhibition is the change of the read-out against control, counted positive when it falls.
